Activity calls are given as the source filed them. The rule behind the calls is not given here. Where a SMILES comes first, the peptide text is derived from it. [ ]: non-standard residue; d: D form. 1Nal = N[C@@H](Cc1cccc2ccccc12)C(=O)O; 2Nal = N[C@@H](Cc1ccc2ccccc2c1)C(=O)O; NMeR = CN[C@@H](CCCNC(=N)N)C(=O)O; NMeF = CN[C@@H](Cc1ccccc1)C(=O)O; hArg = N=C(N)NCCCC[C@H](N)C(=O)O; β3hR = N=C(N)NCCC[C@H](N)CC(=O)O; Cha = N[C@@H](CC1CCCCC1)C(=O)O; Gly(cPr) = N[C@H](C(=O)O)C1CC1; β3hK = NCCCC[C@H](N)CC(=O)O; Orn = NCCC[C@H](N)C(=O)O
Legend:
[1] = (§1) Disruption of PP1 holoenzyme (unknown origin) interaction with protein inhibitor 2 assessed as increase in PP1 phosphatase activity by measuring increase in fluorescence using DiFMUP as substrate enzyme preincubated with I2 for ten mins followed by compound treatment for 20 mins followed by substrate addition by fluorescence based analysis; parameters: species or system Homo sapiens
HeLa = assay: Induction of calcium release in human HeLa cells and measured for 30 mins by fluorescent Ca2+-indicator dye Fluo-4 based fluorescence microscopy; assay type: functional, cell-based
Method in brief: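 HeLa Kyoto cells in low-glucose DMEM, 10% FBS, seeded day before to ~80% confluency; loaded with 0.5 μM Fluo-4 in HEPES imaging buffer pH 7.4 (1.2 mM CaCl2) 30 min rt, washed; confocal imaging ex 488/em 516 nm, 2 min baseline, compound added, recorded 30 min; responder cells counted. Calcium-free variant: CaCl2 omitted, 250 μM EGTA.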

Homo sapiens = species: Homo sapiens; assay: as §1, with “as substrate at 500 uM enzyme preincubated” for “as substrate enzyme preincubated”

Compound | EC50 [1] [µM] | further results
CC(C)[C@H](NC(=O)[C@@H](N)CCCNC(=N)N)C(=O)N[C@H](C(=O)N[C@@H](Cc1ccc(O)cc1)C(=O)O)[C@@H](C)O (H-RVTY-OH) | > 500 | –
CC(=O)N[C@@H](CCCNC(=N)N)C(=O)N[C@H](C(=O)N[C@H](C(=O)N[C@@H](Cc1ccccc1)C(N)=O)[C@@H](C)O)C(C)C (Ac-RVTF-NH2) | 85.7 | –
CC(C)[C@@H](NC(=O)[C@H](N)CCCNC(=N)N)C(=O)N[C@@H](C(=O)N[C@@H](Cc1ccccc1)C(=O)O)[C@H](C)O (H-[dR][dV][dT]F-OH) | > 500 | –
CC(C)[C@H](NC(=O)[C@H](CCCNC(=N)N)NC(=O)[C@@H](N)CCCCN)C(=O)N[C@@H](Cc1cnc[nH]1)C(=O)N[C@@H](Cc1cccc2ccccc12)C(N)=O (H-KRVH[1Nal]-NH2) | 2.5 | –
Ac-KRVHF-NH2 | 1.7 | –
N=C(N)NCCC[C@H](NC(=O)[C@@H](N)CCCCN)C(=O)N[C@H](C(=O)N[C@@H](Cc1c[nH]cn1)C(=O)N[C@@H](Cc1ccccc1)C(N)=O)C1CC1 (H-KR[Gly(cPr)]HF-NH2) | 2.1 | Activity (HeLa): Active
CC(C)[C@@H](NC(=O)[C@H](NC(=O)[C@H](N)Cc1ccccc1)[C@H](C)O)C(=O)N[C@H](CCCNC(=N)N)C(=O)O (H-[dF][dT][dV][dR]-OH) | > 500 | –
CC(C)[C@H](NC(=O)[C@H](N)CCCNC(=N)N)C(=O)N[C@H](C(=O)N[C@H](Cc1ccccc1)C(=O)O)[C@@H](C)O (H-[dR]VT[dF]-OH) | > 500 | –
CC(C)[C@H](NC(=O)[C@@H](N)CCCCN)C(=O)N[C@H](C(=O)N[C@@H](Cc1ccccc1)C(=O)O)[C@@H](C)O (H-KVTF-OH) | > 500 | –
CC(C)[C@H](NC(=O)[C@@H](N)CCCNC(=N)N)C(=O)N[C@@H](CCC(=O)O)C(=O)N[C@@H](Cc1ccccc1)C(=O)O (H-RVEF-OH) | – | Activity (Homo sapiens): Active
CC(C)[C@H](NC(=O)[C@H](CCCNC(=N)N)NC(=O)[C@@H](N)CCCCN)C(=O)N[C@@H](Cc1cnc[nH]1)C(=O)N[C@@H](CC1CCCCC1)C(N)=O (H-KRVH[Cha]-NH2) | 52.5 | –
CC(C)[C@H](NC(=O)[C@H](CCCCNC(=N)N)NC(=O)[C@@H](N)CCCCN)C(=O)N[C@@H](Cc1cnc[nH]1)C(=O)N[C@@H](Cc1ccccc1)C(N)=O (H-K[hArg]VHF-NH2) | 1.7 | Activity (HeLa; DDE = dose-dependent effect): Dde
CC(C)[C@H](NC(=O)[C@@H](NC(=O)[C@@H](N)Cc1ccccc1)[C@@H](C)O)C(=O)N[C@@H](CCCNC(=N)N)C(=O)O (H-FTVR-OH) | > 500 | –
CC(C)[C@H](NC(=O)[C@H](CCCNC(=N)N)NC(=O)C[C@@H](N)CCCNC(=N)N)C(=O)N[C@@H](Cc1cnc[nH]1)C(=O)N[C@@H](Cc1ccccc1)C(N)=O (H-[β3hR]RVHF-NH2) | 3.2 | Activity (HeLa): Active
CC[C@H](C)[C@H](NC(=O)[C@@H](N)CCCNC(=N)N)C(=O)N[C@H](C(=O)N[C@@H](Cc1ccccc1)C(=O)O)[C@@H](C)O (H-RITF-OH) | – | Activity (Homo sapiens): Active
CC(C)[C@H](NC(=O)[C@H](CCCNC(=N)N)NC(=O)[C@H](N)CCCCN)C(=O)N[C@@H](Cc1cnc[nH]1)C(=O)N[C@@H](Cc1ccccc1)C(N)=O | 2.6 | –
CC(C)[C@H](NC(=O)C[C@H](CCCNC(=N)N)NC(=O)[C@@H](N)CCCCN)C(=O)N[C@@H](Cc1c[nH]cn1)C(=O)N[C@@H](Cc1ccccc1)C(N)=O (H-K[β3hR]VHF-NH2) | 204 | –
CC(C)[C@H](NC(=O)[C@@H](N)CCCNC(=N)N)C(=O)N[C@H](C(=O)N[C@@H](Cc1c[nH]c2ccccc12)C(=O)O)[C@@H](C)O (H-RVTW-OH) | 256 | –
CC(C)[C@H](NC(=O)[C@H](N)CCCNC(=N)N)C(=O)N[C@H](C(=O)N[C@@H](Cc1ccccc1)C(=O)O)[C@@H](C)O (H-[dR]VTF-OH) | > 500 | –
CC(C)[C@H](NC(=O)[C@@H](N)CCCNC(=N)N)C(=O)N[C@@H](CC(=O)O)C(=O)N[C@@H](Cc1ccccc1)C(=O)O (H-RVDF-OH) | > 500 | –
CC(C)[C@H](NC(=O)[C@H](CCCNC(=N)N)NC(=O)C[C@@H](N)CCCCN)C(=O)N[C@@H](Cc1c[nH]cn1)C(=O)N[C@@H](Cc1ccccc1)C(N)=O (H-[β3hK]RVHF-NH2) | 9.8 | –
CC(C)[C@H](NC(=O)[C@H](CCCNC(=N)N)NC(=O)[C@@H](N)CCCCN)C(=O)N[C@@H](Cc1c[nH]cn1)C(=O)N[C@@H](Cc1ccc2ccccc2c1)C(N)=O (H-KRVH[2Nal]-NH2) | 1.5 | –
CC(C)[C@H](NC(=O)[C@@H](N)CCCNC(=N)N)C(=O)N[C@H](C(=O)N[C@@H](Cc1ccccc1)C(=O)O)[C@@H](C)O (H-RVTF-OH) | 234 | –
CC[C@H](C)[C@H](NC(=O)[C@@H](NC(=O)[C@H](CCC(=O)O)NC(=O)[C@H](C)NC(=O)[C@H](C)NC(=O)[C@H](CCC(=O)O)NC(=O)[C@H](Cc1ccc(C(=O)c2ccccc2)cc1)NC(=O)[C@H](Cc1ccccc1)NC(=O)[C@@H](NC(=O)[C@@H](NC(=O)[C@H](CCCNC(=N)N)NC(=O)[C@H](C)NC(=O)[C@H](CC(N)=O)NC(=O)[C@H](CCCCN)NC(=O)[C@H](CCCNC(=N)N)NC(=O)[C@H](CCCCN)NC(=O)[C@H](CCCNC(=N)N)NC(=O)[C@H](CCCCN)NC(=O)[C@@H]1CCCN1C(=O)[C@H](CCCNC(=N)N)NC(=O)[C@H](CCCCN)NC(=O)[C@H](CCCNC(=N)N)NC(=O)[C@H](CCCNC(=N)N)NC(C)=O)C(C)C)[C@H](C)O)[C@@H](C)CC)C(N)=O | 0.233 | –
H-KHVHF-NH2 | 24.6 | –

Compound | EC50 [1] [µM] | further results
CC(C)[C@@H](NC(=O)[C@@H](N)CCCNC(=N)N)C(=O)N[C@H](C(=O)N[C@@H](Cc1ccccc1)C(=O)O)[C@@H](C)O (H-R[dV]TF-OH) | > 500 | –
CC(C)[C@H](NC(=O)[C@@H](N)CCCNC(=N)N)C(=O)N[C@@H](Cc1ccccc1)C(=O)N[C@@H](Cc1ccccc1)C(=O)O (H-RVFF-OH) | > 500 | –
CC(C)[C@H](NC(=O)[C@@H](N)CCCNC(=N)N)C(=O)N[C@@H](CO)C(=O)N[C@@H](Cc1ccccc1)C(=O)O (H-RVSF-OH) | > 500 | –
CC(C)[C@H](NC(=O)[C@@H](N)CCCNC(=N)N)C(=O)N[C@@H](CCCCN)C(=O)N[C@@H](Cc1ccccc1)C(=O)O (H-RVKF-OH) | 249 | –
CC(C)[C@H](NC(=O)[C@H](CCCNC(=N)N)NC(=O)[C@@H](N)CCCCN)C(=O)N[C@@H](Cc1c[nH]cn1)C(=O)N(C)[C@@H](Cc1ccccc1)C(N)=O (H-KRVH[NMeF]-NH2) | 23.5 | –
CC(C)[C@H](NC(=O)[C@@H](N)CCCNC(=N)N)C(=O)N[C@@H](CC(N)=O)C(=O)N[C@@H](Cc1ccccc1)C(=O)O (H-RVNF-OH) | 220 | –
CC(C)[C@H](NC(=O)[C@@H](N)CCCNC(=N)N)C(=O)N[C@H](C(=O)N[C@@H](Cc1ccccc1)C(N)=O)[C@@H](C)O (H-RVTF-NH2) | 101 | –
CC(C)[C@H](NC(=O)[C@@H](N)CCCNC(=N)N)C(=O)N[C@@H](Cc1ccc(O)cc1)C(=O)N[C@@H](Cc1ccccc1)C(=O)O (H-RVYF-OH) | – | Activity (Homo sapiens): Active
CC(C)[C@H](NC(=O)[C@@H](N)CCCNC(=N)N)C(=O)NCC(=O)N[C@@H](Cc1ccccc1)C(=O)O (H-RVGF-OH) | – | Activity (Homo sapiens): Active
CC(=O)N[C@@H](CCCNC(=N)N)C(=O)N[C@H](C(=O)N[C@H](C(=O)N[C@@H](Cc1ccccc1)C(=O)O)[C@@H](C)O)C(C)C (Ac-RVTF-OH) | > 500 | –
CC(C)[C@H](NC(=O)[C@@H](N)CCCNC(=N)N)C(=O)N[C@@H](CCC(N)=O)C(=O)N[C@@H](Cc1ccccc1)C(=O)O (H-RVQF-OH) | 224 | –
CC(C)[C@H](NC(=O)[C@@H](N)CCCNC(=N)N)C(=O)N[C@@H](C(=O)N[C@@H](Cc1ccccc1)C(=O)O)[C@H](C)O (H-RV[dT]F-OH) | > 500 | –
Ac-KRVHF-OH | 3.2 | –
CC(C)[C@H](NC(=O)[C@H](CCCNC(=N)N)NC(=O)[C@@H](N)CCCCNC(=N)N)C(=O)N[C@@H](Cc1cnc[nH]1)C(=O)N[C@@H](Cc1ccccc1)C(N)=O (H-[hArg]RVHF-NH2) | 6.6 | –
CC(C)[C@H](NC(=O)[C@@H](NC(=O)[C@@H](N)CCCNC(=N)N)C(C)C)C(=O)N[C@@H](Cc1ccccc1)C(=O)O (H-RVVF-OH) | – | Activity (Homo sapiens): Active
CC(C)[C@H](NC(=O)[C@@H](N)CCCNC(=N)N)C(=O)N[C@@H](Cc1c[nH]c2ccccc12)C(=O)N[C@@H](Cc1ccccc1)C(=O)O (H-RVWF-OH) | 104 | –
CC(C)[C@H](NC(=O)[C@H](CCCNC(=N)N)N(C)C(=O)[C@@H](N)CCCCN)C(=O)N[C@@H](Cc1cnc[nH]1)C(=O)N[C@@H](Cc1ccccc1)C(N)=O (H-K[NMeR]VHF-NH2) | 4.7 | Activity (HeLa): Active
CC(C)C[C@H](NC(=O)[C@@H](N)CCCNC(=N)N)C(=O)N[C@H](C(=O)N[C@@H](Cc1ccccc1)C(=O)O)[C@@H](C)O (H-RLTF-OH) | – | Activity (Homo sapiens): Active
H-RRVHF-OH | 2.7 | –
CC(C)[C@H](NC(=O)[C@@H](N)CCCNC(=N)N)C(=O)N[C@@H](Cc1cnc[nH]1)C(=O)N[C@@H](Cc1ccccc1)C(=O)O (H-RVHF-OH) | 69.7 | –
CC(C)[C@H](NC(=O)[C@@H](N)CCCNC(=N)N)C(=O)N[C@H](C(=O)N[C@H](Cc1ccccc1)C(=O)O)[C@@H](C)O (H-RVT[dF]-OH) | > 500 | –
CC(C)[C@H](NC(=O)[C@H](CCCNC(=N)N)NC(=O)[C@@H](N)CCCN)C(=O)N[C@@H](Cc1c[nH]cn1)C(=O)N[C@@H](Cc1ccccc1)C(N)=O (H-[Orn]RVHF-NH2) | 4.1 | Activity (HeLa): Active
CC(C)[C@@H](NC(=O)[C@@H](Cc1cnc[nH]1)NC(=O)[C@H](N)Cc1ccccc1)C(=O)N[C@H](CCCNC(=N)N)C(=O)O | – | Activity (Homo sapiens): Active
H-KRVHF-OH | 1.5 | –

— ChEMBL document CHEMBL5120861, “Short peptide pharmacophores developed from protein phosphatase-1 disrupting peptides (PDPs)” (Bioorg Med Chem, 2022)
